From PubChem BioAssay
An excerpt weighted towards active compounds, which were near 5.4% of everything screened.
aSyn UTR inh – 5' untranslated region of α-synuclein, MLPCN primary screen; alpha-synuclein 5'UTR reporter, inhibitor activity; inhibition, % (tested at 7.5 µM); 300,000 compounds, 0.82% hits; AID 1813; in the data active = inhibition above about 60%; inconclusive = no clear call, values can overlap the other calls;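 also: H4 neuroglioblastoma cells stably carrying SNCA 5'UTR luciferase fusion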
Mdm2 MdmX PPI – inhibitors of human Mdm2/MdmX interaction; O15151+Q00987; SaOS-2 split-luciferase Mdm2/MdmX complementation, luminescence; inhibition, % at 8 µM; 330,000 compounds, 3% hits; AID 485346;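 active = inhibition of at least 50% at 8 µM in the primary screen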
Target sequence (O15151 whole entry, looked up): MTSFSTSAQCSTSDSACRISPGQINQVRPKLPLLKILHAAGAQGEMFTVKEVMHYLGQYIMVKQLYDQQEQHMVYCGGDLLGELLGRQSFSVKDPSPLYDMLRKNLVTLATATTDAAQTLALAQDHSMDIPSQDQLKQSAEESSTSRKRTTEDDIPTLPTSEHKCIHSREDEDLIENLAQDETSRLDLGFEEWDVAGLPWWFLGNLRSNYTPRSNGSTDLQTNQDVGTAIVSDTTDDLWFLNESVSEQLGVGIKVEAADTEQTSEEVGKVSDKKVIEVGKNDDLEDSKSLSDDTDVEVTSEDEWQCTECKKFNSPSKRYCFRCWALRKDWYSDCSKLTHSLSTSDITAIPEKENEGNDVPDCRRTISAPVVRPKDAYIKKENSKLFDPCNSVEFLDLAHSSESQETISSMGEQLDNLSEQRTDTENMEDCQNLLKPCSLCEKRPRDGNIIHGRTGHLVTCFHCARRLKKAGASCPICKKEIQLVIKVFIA
Target sequence (Q00987 whole entry, looked up): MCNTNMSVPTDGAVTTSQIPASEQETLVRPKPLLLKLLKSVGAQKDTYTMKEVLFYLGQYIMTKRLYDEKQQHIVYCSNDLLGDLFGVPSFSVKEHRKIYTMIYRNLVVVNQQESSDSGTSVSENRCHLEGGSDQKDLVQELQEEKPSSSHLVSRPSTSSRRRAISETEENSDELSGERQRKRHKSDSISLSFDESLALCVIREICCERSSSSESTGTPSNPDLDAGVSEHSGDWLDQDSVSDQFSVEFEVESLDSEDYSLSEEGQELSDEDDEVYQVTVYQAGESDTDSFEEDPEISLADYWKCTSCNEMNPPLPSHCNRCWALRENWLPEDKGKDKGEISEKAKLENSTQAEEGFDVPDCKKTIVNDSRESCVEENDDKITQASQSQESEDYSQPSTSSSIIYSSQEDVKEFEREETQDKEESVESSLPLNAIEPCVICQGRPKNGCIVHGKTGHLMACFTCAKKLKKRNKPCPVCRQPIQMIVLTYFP
SKKanGAS inh – blocks kanamycin growth of S. pyogenes SKKanGAS strain; BacTiter-Glo, 6 h; inhibition, % at 7.5 µM; 300,000 compounds, 1.3% hits; AID 1662;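 active = mean replicate score, as percent of positive control median, at least 50; inconclusive = mean below 50 but one replicate at or above 50; inactive = mean and every replicate below 50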;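 also: strain carries kanamycin resistance gene driven by streptokinase promoter and grows in 40 µg/ml kanamycin; loss of luminescence reflects streptokinase promoter inhibition or plain growth inhibition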
CSC inhib – blocks cancer stem cells; cancer stem cell-like cells viability, luminescence; inhibition, % at 7.5 µM; 300,000 compounds, 1.1% hits; in the data active = inhibition above about 75%; inconclusive = no clear call, values can overlap the other calls; tested in HMLE shEcad cells
T cruzi inh – T. cruzi replication inhibition | T. cruzi beta-gal in NIH3T3, luminescence, 90 h | inhibition, % (no concentration beside the values) | 300,000 compounds, 1.4% hits | AID 1885;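 active = mean inhibition across valid replicates above about 55%, limit read from the data; inconclusive = mean below that limit but half or more replicates reach it; inactive = mean below it, under half of replicates reach it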;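 also: signal also drops with host cell toxicity which is not excluded here; higher percent means less beta-gal luminescence so fewer parasites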
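Assay system: NIH/3T3 fibroblasts plus reporter T. cruzi. Amount: NIH/3T3 cells, 5,000 per well. Buffer or medium: DMEM, 2% fetal bovine serum. Doses: compound pinned at 50 nL/well, DMSO. Schedule: ≥90 h infection period, 3 h prior cell attachment. Signal: luminescent β-galactosidase signal after 60 min lysis. Read-out: parasite load inhibition, %.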
Mdm2 MdmX conf – human Mdm2/MdmX binding inhibition, confirmed; inhibition, % at 8 µM; luminescent assay; 10,000 compounds, 55% hits; shares compounds with Mdm2 MdmX PPI; AID 489028; in the data active = inhibition above about 40%
FLuc counter – full-length luciferase inhibition in Mdm2/MdmX counter-screen | shares compounds with Mdm2 MdmX PPI | SaOS-2 full-length luciferase counterscreen, luminescence | inhibition, % at 8 µM | 6,200 compounds, 77% hits | AID 504607;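 active = mean inhibition at 8 µM reaching about 37%, which flags the compound as non-specific, limit read from the data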;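 also: p53-null SaOS-2 cells with luciferase driven by a doxycycline-inducible promoter; compound on cells about two nights before reading with doxycycline added after day one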
Hits are given with their value; - = inactive; ? = inconclusive; . = no result given.

SMILES	aSyn UTR inh	Mdm2 MdmX PPI	SKKanGAS inh	CSC inhib	T cruzi inh	Mdm2 MdmX conf	FLuc counter
CC1(C)Cc2c(sc(NC(=O)c3ccc(S(=O)(=O)N4CCCCCC4)cc3)c2C(N)=O)C(C)(C)N1	-	84.7	-	.	-	-	.
O=C(COC(=O)CCc1ccc(S(=O)(=O)N2CCOCC2)cc1)Nc1ccccc1OC(F)F	.	-	.	-	.	.	.
O=C(O)c1ccccc1OCC1CCCO1 (stereo unspecified)	-	-	-	-	-	.	.
CC1CCN(CC2C(=O)O[C@@H]3C[C@@]4(C)CCC[C@H](C)C4=C[C@H]23)CC(C)(C)C1 (stereo partly specified)	-	65	-	-	-	43	44
CN1C=CC(=C2C(=O)c3ccccc3C2=O)C=C1	-	-	-	.	-	.	.
O=C(/C=C/c1ccccc1)NC(=S)Nc1ccc(N2CCOCC2)c(Cl)c1	-	-	-	.	-	.	.
CC(C)C[C@H](NC(=O)c1nc[nH]c1C(=O)NC(c1ccccc1)c1ccccc1)C(=O)OCc1ccccc1	-	51	-	-	-	-	.
Cc1nnc2ccc(N3CCN(C(=O)c4ccccc4)CC3)nn12	-	-	-	-	-	.	.
CC(=O)NCCc1nc2ccccc2n1Cc1cc(C)ccc1C	-	-	-	-	-	.	.
COc1ccc(C(C(=O)NC2CCCC2)N(C(=O)c2ccoc2C)c2ccc(C)cc2)cc1 (stereo unspecified)	-	-	-	-	-	.	.
O=C(Nc1ccc2c(c1)OCO2)C(=O)c1c[nH]c2ccccc12	-	-	-	-	-	.	.
O=C(CCN1C(=O)/C(=C/c2ccccc2Cl)SC1=S)NCCc1ccc(O)cc1	-	78	-	-	-	-	48
Cc1cc(NC(=O)CCC(=O)N(CC(=O)NC2CCCC2)c2ccccc2)no1	-	-	-	-	-	.	.
COc1ccc(-c2c(C)[nH]n3c(=O)c(Cc4ccccc4)c(C)nc23)cc1OC	-	-	-	-	-	.	.
O=C(Nc1ccc(Cl)cc1)c1cccs1	-	-	-	-	-	.	.
CS(=O)(=O)c1ccc2nc(NC(=O)Nc3ccc(Cl)cc3)sc2c1	-	50	-	.	-	-	.
CCOC(=O)N1CCN(c2ccnc3cc(Cl)ccc23)CC1	-	-	-	-	-	.	.
Cc1cccc(NC(=O)CN2C(=O)S/C(=C\c3ccccn3)C2=O)c1	-	84.0	-	-	-	-	.
O=[N+]([O-])c1cc(-c2csc(NCCc3nc4cc(C(F)(F)F)ccc4n3CCCO)n2)ccc1Cl	-	-	-	-	-	.	.
COc1ccc(CCNCC(O)Cn2c3ccccc3c3ccccc32)cc1OC (stereo unspecified)	120	92	-	-	61	-	55
CCn1c(-c2ccccc2)c(C(=O)CCl)c2ccccc21	-	98	-	-	61	-	.
Cc1ccc(C(C)C)c(OCc2ccc(C(=O)N/N=C/c3ccc(O)c(O)c3)cc2)c1	-	53	-	109	-	-	.
O=[N+]([O-])c1ccc(-c2nc(NCc3ccccc3)c3ccccc3n2)cc1	-	60	-	-	-	-	.
CC1=NN(c2nc(-c3ccc(C)cc3)cs2)C(=O)C1N=Nc1cccc(O)c1 (stereo unspecified)	-	-	-	-	-	.	.
COC(=O)c1ccccc1-c1c2ccc(=N)cc-2oc2cc(N)ccc12	.	-	.	.	.	.	.
SMILES	aSyn UTR inh	Mdm2 MdmX PPI	SKKanGAS inh	CSC inhib	T cruzi inh	Mdm2 MdmX conf	FLuc counter
COc1ccc(OC)c(Nc2cc(-c3ccccc3)nc(N)n2)c1	68	69	-	-	-	71	72
CC(C)(C)C(=O)Nc1ccc(NC(=O)c2ccco2)nc1	102	90	-	-	-	92	58
COc1ccc(-n2nc(C(=O)Nc3nc4ccc(OC)cc4s3)c3ccccc3c2=O)c(OC)c1	-	77	-	-	-	-	.
O=C(NC(=S)Nc1ccc2c(c1)C(=O)c1ccccc1C2=O)c1ccc(F)cc1	-	68.5	-	-	-	-	.
C=CCn1c(=N)n(CC(=O)c2cccc([N+](=O)[O-])c2)c2ccccc21	-	-	-	-	-	.	.
Cc1cc(NC(=O)c2cc(-c3cccs3)nc3ccccc23)no1	-	51.3	-	-	-	-	.
CCN(C(=O)COC(=O)c1c2c(nc3ccccc13)/C(=C/c1ccccc1)CC(C)C2)C1CCS(=O)(=O)C1 (stereo unspecified)	-	52.5	-	-	-	51.9	54.8
CCN1/C(=C/c2ccc3cc(C)ccc3[n+]2CC)Sc2ccccc21	99.9	97.3	.	101.6	-	95.0	-
Cc1nccn1CCOc1ccc(Cl)cc1	-	-	-	.	-	.	.
O=C(Cc1ccc(N2CCNC2=O)cc1)N1CCCC(Nc2cccc(F)c2)C1 (stereo unspecified)	64	60	-	-	-	60	62
CCOC(=O)c1nnc(-c2ccc(C)cc2)nc1Oc1ccccc1Cl	-	51.0	-	.	-	-	.
COc1ccc(CC(=O)NC(C)C2COc3ccccc3O2)cc1OC (stereo unspecified)	-	-	-	-	-	.	.
COc1ccc(-c2cc(C)no2)cc1S(=O)(=O)N(C)c1ccc(C)c(C)c1	-	-	-	-	-	.	.
CC(=O)NS(=O)(=O)c1ccc(NC(=O)c2cc(-c3cccs3)nc3ccccc23)cc1	-	-	-	-	-	.	.
CCOc1ccccc1/C=N/NC(=O)c1nnn(-c2nonc2N)c1CN1CCCCCC1	-	-	-	-	-	.	.
CCn1cc(C(=O)O)c(=O)c2cc(F)c(N3CCN(C(=S)NC(=O)c4ccc(F)cc4)CC3)cc21	-	-	-	-	-	.	.
CS(=O)(=O)c1ccc(C(=O)NC2CCCCC2)cc1	-	55	-	-	-	-	.
Cc1ccc(NC2=CC(=O)C(=O)c3ccccc32)c(C)c1	.	-	.	.	.	.	.
O=[N+]([O-])c1ccc(O)c(/C=N/NC(=S)Nc2ccc(Cl)cc2Cl)c1	-	77.7	116.9	76.1	-	47.8	41.3
CCOC(=O)c1c(NC(=O)COC(=O)/C=C/c2ccco2)sc2c1CC(C)(C)NC2(C)C	-	-	-	-	-	.	.
CC(C)CCN(C(=O)c1ccccn1)c1c(N)n(Cc2ccccc2)c(=O)[nH]c1=O	.	-	.	-	.	.	.
Cc1cccc(OCCn2c(NC(=O)c3ccco3)nc3ccccc32)c1	-	51	62	-	60	41	59
Cc1ccc(NC(N)=S)cc1C	-	-	-	-	-	.	.
O=S(c1ccc2ccccc2c1)c1cnns1 (stereo unspecified)	.	57.5	.	-	.	-	.
COc1c(C(=O)Nc2ccccc2N2CCOCC2)cc2ccccc2c1Br	-	50.3	-	-	-	-	.
COc1ccc(Nc2c([N+](=O)[O-])ccc3c2=NC2(CCCCC2)N=3)cc1	-	-	-	-	-	.	.
